CHRM4 PAM = positive allosteric modulators of human muscarinic M4 receptor | P08173 | CHO-K1 hM4/Gqi5, Fluo-8 calcium fluorescence, ACh EC20; 0% = ACh EC20, 100% = maximal ACh | activation, % at 3 µM | 0.4% of 360,000 active | AID 624126;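 active = activation above its plate's cutoff, the mean activation of sample wells plus 3 SD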
Target sequence (P08173 whole entry, looked up): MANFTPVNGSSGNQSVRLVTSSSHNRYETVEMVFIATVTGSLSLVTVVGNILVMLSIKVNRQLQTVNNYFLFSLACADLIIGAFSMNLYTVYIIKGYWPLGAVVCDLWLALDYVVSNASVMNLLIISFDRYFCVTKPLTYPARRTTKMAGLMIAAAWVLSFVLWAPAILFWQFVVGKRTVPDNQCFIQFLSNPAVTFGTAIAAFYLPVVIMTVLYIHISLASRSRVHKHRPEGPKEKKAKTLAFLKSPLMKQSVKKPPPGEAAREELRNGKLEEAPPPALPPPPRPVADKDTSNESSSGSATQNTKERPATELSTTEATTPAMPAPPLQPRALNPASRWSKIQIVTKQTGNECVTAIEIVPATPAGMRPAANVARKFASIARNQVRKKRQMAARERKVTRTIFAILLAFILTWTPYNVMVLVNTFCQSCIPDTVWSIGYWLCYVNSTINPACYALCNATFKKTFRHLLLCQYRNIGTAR
CHRM5 PAM = positive allosteric modulators of human muscarinic M5 receptor; CHO-K1 hM5, Fluo-8 calcium, ACh EC20 PAM; 0% = ACh EC20, 100% = ACh EC100; 0.3% of 360,000 active; activation, % at 3 µM;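 active = activation above the run cutoff, the mean activation of all test compounds plus 3 SD, cut at about 18% in these data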
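Assay system: CHO-K1 hM5 cells. Also added: acetylcholine at EC20 concentration, added after compound. Dosing: 3 µM, single dose. Times: compound preincubation 140 s before EC20 acetylcholine addition. Signal: Fluo-8 calcium fluorescence. Measure: % activation relative to EC20 and EC100 ACh responses. Repeats: singlicate, one well per test compound.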
CHRM5 antagonist = blocks acetylcholine activation of human M5 receptor | CHO-hM5 cells, Fluo-8 calcium fluorescence, ACh EC80 | inhibition, % at 3 µM | P08912 | 0.59% of 360,000 active | AID 624040;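 active = inhibition above a per-plate cutoff, the mean of that plate's test compounds plus 3 SD, cut at about 27% in these data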;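 note: 0% = acetylcholine EC80 with DMSO and 100% = DMSO without agonist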
M5 ag = CHRM5 agonism in calcium assay; P08912; CHO-K1 hM5 cells, Fluo-8 calcium fluorescence; 0% DMSO wells, 100% maximal acetylcholine response; activation, % at 3 µM; 0.19% of 360,000 active;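 active = activation above the run's mean over test compounds plus 3 SD, cut at about 23% in these data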;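 note: signal is peak over basal fluorescence ratio across the kinetic read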
M4 antag = antagonists of human muscarinic M4 receptor (CHRM4); P08173; CHO-hM4 cells, ACh EC80, Fluo-8 calcium fluorescence; inhibition, % at 3 µM; 0.73% of 360,000 active; AID 624125;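 active = inhibition above its plate's cutoff, the mean inhibition of sample wells plus 3 SD, cut at about 27% in these data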;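 note: 0% = acetylcholine EC80 with DMSO and 100% = DMSO without agonist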
CHRM4 agonist = CHRM4 agonism in calcium assay. activation, % at 3 µM. CHO-K1 hM4/Gqi5, Fluo-8 calcium fluorescence; vehicle 0%, full acetylcholine response 100%. P08173. 0.14% of 360,000 active;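 active = activation above the run mean over all test wells plus 3 SD, cut at about 32% in these data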;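 note: peak over basal fluorescence ratio per well then scaled between controls; 0% = DMSO wells and 100% = acetylcholine at EC100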
* hit, by the source's call. Shown are actives, neighbours in structure and some others; about 1.9% of the full set was active somewhere.

SMILES	CHRM4 PAM	CHRM5 PAM	CHRM5 antagonist	M5 ag	M4 antag	CHRM4 agonist
O=C(Nc1ccc(Cl)c(Cl)c1)Nc1ccccc1NS(=O)(=O)c1cccs1	-9	-19	30*	4	6	13
COc1ccc(/C=C(/NC(=O)c2ccco2)C(=O)NCc2ccco2)cc1OC	26*	-7	17	-3	-10	-2
c1csc(C(c2nnnn2C2CCCC2)N2CCCC3(CCCCC3)C2)c1 (stereo not drawn)	-6	-5	0	0	-6	-1
O=C(NC1CCCC1)C1C(c2ccc(C(F)(F)F)cc2)=Nc2ccccc2N1C(=O)c1cccc(C(F)(F)F)c1 (stereo not drawn)	-7	-12	9	-1	35*	0
O=C(CSc1nc2ccccc2c(=O)n1Cc1ccco1)N1CCCCCC1	13	-4	5	0	5	0
O=C(CSc1nc2ccccc2c(=O)[nH]1)c1ccccc1	7	-3	-4	2	-8	3
CCOC(=O)c1ccc(NC(=S)N(CCN2CCCCCC2)Cc2cccs2)cc1	-13	-6	10	-12	9	-1
COc1ccc(NC(=O)c2ccccc2N2C(=O)C3C4C=CC(C5CC45)C3C2=O)c(OC)c1 (stereo not drawn)	15*	11	4	0	-9	5
Cc1cccc(C(=O)NNS(=O)(=O)c2ccccc2[N+](=O)[O-])c1	28*	-2	-7	0	-2	1
COC(=O)c1ccc2nc(-c3ccc(F)cc3)c(Cc3cccc(Cl)c3)n2c1	-13	-24	77*	-5	35*	2
c1ccc(-n2cnc3ccccc32)nc1	0	-3	14	-3	-5	0
COc1cccc(C2c3c(oc4ccccc4c3=O)C(=O)N2CCCN(C)C)c1OC (stereo not drawn)	-5	-6	-2	-1	-1	0
c1ccc(Nc2ccc3c4c(cccc24)CC3)cc1	-19	-10	37*	27*	33*	27
Cc1ccc(NC(=O)NNC(=O)COc2ccc([N+](=O)[O-])cc2)cc1C	0	1	-13	-3	-4	1
Cc1cc(N/N=C/c2ccc(O)cc2O)nc(-c2ccccc2O)n1	-25	-17	24	5	30*	21
C[C@H](CO)N1C[C@H](C)[C@@H](CN(C)C(=O)Nc2ccccc2)Oc2c(NC(=O)NC3CCCCC3)cccc2C1=O	3	0	12	-1	-14	2
CCOC(=O)N1CCN(C(=O)c2cc3c(s2)-c2ccccc2OC3)CC1	24*	-8	-6	1	-25	12
O=C(CCCOc1ccc(Cl)cc1Cl)NCc1ccccn1	18	-1	3	-3	-11	1
CC(C)c1ccc(CC(=O)N2CCC2(C)C(=O)Nc2ccc3c(c2)OCO3)cc1 (stereo not drawn)	-3	-8	5	5	-11	12
Cc1cc2ccccc2n1CCNCc1c(C(=O)N2CCOCC2)nc2ccccn12	-17	-6	75*	245*	25	30
O=C1CC(c2ccccc2)CN1C(=O)c1cccnc1 (stereo not drawn)	18	19*	-5	2	-5	1
CN(C)CC/C=C1/c2ccccc2Sc2c(O)cc(Cl)cc21	-15	-16	98*	-6	50*	2
COc1ccc(NS(=O)(=O)c2ccc(C(=O)N3CCC(C)CC3)cc2)cc1	-9	-21	13	39*	-5	27
CC(=O)SC1CC(=O)N(c2c(C)cccc2C)C1=O (stereo not drawn)	1	21*	0	5	4	0
O=C(O)c1cc(=O)n(Cc2ccccc2)c(=O)[nH]1	4	-2	-1	-1	-16	3
SMILES	CHRM4 PAM	CHRM5 PAM	CHRM5 antagonist	M5 ag	M4 antag	CHRM4 agonist
Cc1ccc(S(=O)(=O)Nc2ccc(N3CCCCC3)cc2)cc1	0	-5	-13	-2	0	1
Cn1ccc2c(-c3ccc4c(c3)OCCO4)cc3c(c21)C1CCC3O1 (stereo not drawn)	11	-1	0	-4	-19	-3
CC(Cc1ccccn1)NC(=O)c1ccc(OC2CCN(Cc3ccccn3)CC2)cc1 (stereo not drawn)	18*	4	-5	-5	12	2
CCOC(=O)C1(C)CCCCN1C(=O)c1cccnc1 (stereo not drawn)	19*	-2	-15	1	-16	1
CCOc1ccc(C2NCCc3cc(OC)c(OC)cc32)cc1OC (stereo not drawn)	14*	8	-2	-2	-11	1
O=C(c1cccc(Br)c1)N1CCN(c2ccc(N3CCOCC3)nn2)CC1	-6	-5	3	-4	17	0
Cc1ccc(NC(=S)N(CCCN2CCOCC2)Cc2cccs2)c(C)c1	0	4	4	-4	-9	1
O=C(COc1ccccc1)N1c2ccccc2Sc2ccccc21	-26	-5	1	-4	5	-2
CCN(CC(=O)Nc1c(F)cccc1F)C(=O)/C=C/c1cn(Cc2ccccc2)nc1-c1cccnc1	1	-6	27*	-3	7	2
CSCCC(c1nnnn1-c1c(C)cccc1C)N1CCN(C/C=C/c2ccccc2)CC1 (stereo not drawn)	-1	0	5	0	-11	-2
COc1ccc(N2CCN(S(=O)(=O)c3ccc4c(c3)CC(C)N4C(=O)C3CC3)CC2)cc1 (stereo not drawn)	-6	-13	27*	-3	8	0
Nc1cccc(N2C(=O)c3cccc4c(N)ccc(c34)C2=O)c1	-12	-11	8	21	4	39*
Cc1noc(C)c1C(=O)Nc1sccc1C(N)=O	8	-1	-7	-1	-29	6
CC1=C(C(=O)N2CCOCC2)CC(CC(=O)NCc2cccc3ccccc23)C(=O)N1Cc1ccc(F)cc1 (stereo not drawn)	3	4	4	-1	0	1
CNCCCN1c2ccccc2CCc2ccccc21	-19	-19	85*	1	36*	10
Cc1c(C(=O)NCc2ccc([N+](=O)[O-])cc2)sc(=O)n1Cc1ccc2c(c1)OCO2	-10	-13	8	25*	5	21
O=C(NCC(c1ccco1)N1CCCC1)c1ccc(S(=O)(=O)Nc2ccc(F)cc2)cc1 (stereo not drawn)	-6	-14	8	-2	6	11
CCOc1ccc(NC(=S)N2CCC(C(=O)c3ccc(OC)cc3)CC2)cc1	12	-4	-2	0	-24	1
COc1ccc(OC)c(-c2cc(C(=O)N3CCN(c4ncccn4)CC3)c3ccccc3n2)c1	-9	-21	31*	2	22	15
O=C(NCc1ccco1)c1cccc2c1C(=O)c1ccc(N3CCCC3)cc1S2(=O)=O	-11	-13	11	20	-10	40*
COCCNC(=O)C(c1ccc(F)cc1)N(CCOC)C(=O)CCC(=O)Nc1ccccn1 (stereo not drawn)	5	-4	15	-2	-1	1
